Laboratory results from ChEMBL document CHEMBL1126750, “Nonpeptide angiotensin II receptor antagonists. Synthesis and biological activity of benzimidazolecarboxylic acids” (J Med Chem, 1993).

Columns and labels:
[1] = molecular target: T1, Angiotensin II receptor (Rattus norvegicus) (UniProt P29089+P25095+P35351); assay: Percent inhibition of the Angiotensin-II (0.1ug/kg, iv) induced pressor response after 3 hours of administration (3 mg/kg po) in rats; format: functional, organism-based
Summary of the method: (§1)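 Conscious male Sprague-Dawley rats dosed orally with test compound; pressor response to AII challenge (0.1 µg/kg iv) measured at 3 and 7 h after dosing and expressed as percent inhibition. Duplicate experiments, with n = 3 for some compounds; variation in % inhibition under 30%.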

[2] = molecular target: T1, Angiotensin II receptor (Rattus norvegicus); assay: (§2) Percent inhibition of the Angiotensin-II (0.1micro g/kg, iv) induced pressor response after 7 hours of administration (3 mg/kg po) in rats; format: functional, organism-based; summary of the method: as §1
[3] = molecular target: T1, Angiotensin II receptor (Rattus norvegicus); assay: Percent inhibition of the Angiotensin-II (0.1ug/kg, iv) induced pressor response after 3 hours of administration (1 mg/kg po) in rats; format: functional, organism-based; summary of the method: as §1
[4] = molecular target: T1, Angiotensin II receptor (Rattus norvegicus); assay: Percent inhibition of the Angiotensin-II (0.1ug/kg, iv) induced pressor response after 7 hours of administration (1 mg/kg po) in rats; format: functional, organism-based; summary of the method: as §1
Rattus norvegicus [5] = assay: Percent inhibition of the Angiotensin-II (0.1micro g/kg, iv) induced pressor response after 7 hours of administration (10 mg/kg po) in rats; format: functional; summary of the method: as §1
Rattus norvegicus [6] = assay: Percent inhibition of the Angiotensin-II (0.1ug/kg, iv) induced pressor response after 3 hours of administration (10 mg/kg po) in rats; format: functional; summary of the method: as §1
[7] = molecular target: T2, Type-1 angiotensin II receptor (Bos taurus, UniProt P25104); assay: Inhibition of specific binding of [125 I ] Angiotensin-II (0.2 nM) to bovine adrenal cortex; format: tissue-based
T2 sequence (P25104 whole entry): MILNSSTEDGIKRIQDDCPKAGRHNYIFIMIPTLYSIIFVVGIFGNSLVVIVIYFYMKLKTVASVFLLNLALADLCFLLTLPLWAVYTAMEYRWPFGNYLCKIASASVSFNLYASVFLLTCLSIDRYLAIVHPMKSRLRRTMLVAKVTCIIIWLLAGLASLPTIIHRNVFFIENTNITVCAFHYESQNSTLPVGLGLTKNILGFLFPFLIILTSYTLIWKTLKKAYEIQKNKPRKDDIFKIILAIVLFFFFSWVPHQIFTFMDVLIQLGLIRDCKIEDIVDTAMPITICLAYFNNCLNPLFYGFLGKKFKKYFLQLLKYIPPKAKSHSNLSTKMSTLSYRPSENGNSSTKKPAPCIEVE

Oryctolagus cuniculus = species: Oryctolagus cuniculus; assay: Concentration required for inhibition of Angiotensin-II induced rabbit aorta strips contraction; format: functional
Summary of the method: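 Isolated rabbit aortic strips contracted with AII (10 nM); test compound inhibition measured from concentration-inhibition curves, n = 6-8; IC50 is the concentration halving the AII-induced contraction.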

Rattus norvegicus [8] = assay: Percent inhibition of the Angiotensin-II (0.1micro g/kg, iv) induced pressor response after 7 hours of administration (1 mg/kg po) in rats; format: functional; summary of the method: as §1
Rattus norvegicus [9] = assay: Percent inhibition of the Angiotensin-II (0.1ug/kg, iv) induced pressor response after 7 hours of administration (3 mg/kg po) in rats; format: functional; summary of the method: as §1
Rattus norvegicus [10] = assay: Percent inhibition of the Angiotensin-II (0.1 micro g/kg, iv) induced pressor response after 3 hours of administration (3 mg/kg po) in rats; format: functional; summary of the method: as §1
Rattus norvegicus [11] = assay: Percent inhibition of the Angiotensin-II (0.1micro g/kg, iv) induced pressor response after 7 hours of administration (1 mg/kg po) in rats.; format: functional; summary of the method: as §1
Rattus norvegicus [12] = assay: Percent inhibition of the Angiotensin-II (0.1micro g/kg, iv) induced pressor response after 3 hours of administration (10 mg/kg po) in rats; format: functional; summary of the method: as §1
Rattus norvegicus [13] = assay: as §2; format: functional; summary of the method: as §1
Rattus norvegicus [14] = assay: Percent inhibition of the Angiotensin-II (0.1micro g/kg, iv) induced pressor response after 7 hours of administration (1 mg/kg po) in rat; format: functional; summary of the method: as §1
Rattus norvegicus [15] = assay: Percent inhibition of the Angiotensin-II (0.1 micro g/kg, iv) induced pressor response after 7 hours of administration (1 mg/kg po) in rats; format: functional; summary of the method: as §1

| inhibition [1] [%] | inhibition [2] [%] | inhibition [3] [%] | inhibition [4] [%] | IC50 [7] [nM] | SMILES | further results |
| --- | --- | --- | --- | --- | --- | --- |
| 73 | 72 | 46 | 66 | – | CCCNc1nc2cccc(C(=O)O)c2n1Cc1ccc(-c2ccccc2-c2nn[nH]n2)cc1 | – |
| – | – | – | – | 13000 | CCOc1nc2cc(C(=O)O)ccc2n1Cc1ccc(-c2ccccc2-c2nn[nH]n2)cc1 | Inhibition (Rattus norvegicus [5]): 4%; Inhibition (Rattus norvegicus [6]): 4%; IC50 (Oryctolagus cuniculus): 191 nM |
| 62 | 74 | 21 | 34 | – | CCCCc1nc(Cl)c(CO)n1Cc1ccc(-c2ccccc2-c2nnn[nH]2)cc1 | – |
| 88 | 76 | 100 | 100 | – | CCCSc1nc2cccc(C(=O)O)c2n1Cc1ccc(-c2ccccc2-c2nn[nH]n2)cc1 | – |
| 100 | 100 | 87 | 83 | – | CCCOc1nc2cccc(C(=O)O)c2n1Cc1ccc(-c2ccccc2-c2nn[nH]n2)cc1 | – |
| – | – | – | – | – | CCOc1nc2c(C(=O)O)cccc2n1Cc1ccc(-c2ccccc2-c2nn[nH]n2)cc1 | Inhibition (Rattus norvegicus [5]): 5%; Inhibition (Rattus norvegicus [6]): 22%; IC50 (Oryctolagus cuniculus): 131 nM |
| 61 | 38 | – | – | – | CC(C)c1nc2cccc(C(=O)O)c2n1Cc1ccc(-c2ccccc2-c2nn[nH]n2)cc1 | – |
| – | – | 10 | 10 | 620 | CSCCc1nc2cccc(C(=O)O)c2n1Cc1ccc(-c2ccccc2-c2nn[nH]n2)cc1 | – |
| 37 | 49 | 26 | 44 | 190 | CCOc1nc2cccc(C(=O)O)c2n1Cc1ccc(-c2ccccc2C(=O)O)cc1 | – |
| – | – | 28 | – | – | CNc1nc2cccc(C(=O)O)c2n1Cc1ccc(-c2ccccc2-c2nn[nH]n2)cc1 | Inhibition (Rattus norvegicus [8]): 49% |
| 92 | 96 | 80 | 88 | 84 | O=C(O)c1cccc2nc(C3CC3)n(Cc3ccc(-c4ccccc4-c4nn[nH]n4)cc3)c12 | – |
| 66 | – | – | – | – | CCCOc1nc2cccc(C(=O)OCC)c2n1Cc1ccc(-c2ccccc2-c2nn[nH]n2)cc1 | Inhibition (Rattus norvegicus [9]): 93% |
| – | 95 | 79 | 62 | – | CCc1nc2cccc(C(=O)O)c2n1Cc1ccc(-c2ccccc2-c2nn[nH]n2)cc1 | Inhibition (Rattus norvegicus [10]): 96% |
| 29 | 29 | -9 | 13 | – | CC(C)Cc1nc2cccc(C(=O)O)c2n1Cc1ccc(-c2ccccc2-c2nn[nH]n2)cc1 | – |
| – | – | 47 | 33 | 250 | COCc1nc2cccc(C(=O)O)c2n1Cc1ccc(-c2ccccc2-c2nn[nH]n2)cc1 | – |
| – | – | 85 | 44 | 150 | CSCc1nc2cccc(C(=O)O)c2n1Cc1ccc(-c2ccccc2-c2nn[nH]n2)cc1 | – |

| inhibition [1] [%] | inhibition [2] [%] | inhibition [3] [%] | inhibition [4] [%] | IC50 [7] [nM] | SMILES | further results |
| --- | --- | --- | --- | --- | --- | --- |
| 100 | 100 | 100 | 90 | – | CCOc1nc2cccc(C(=O)OC)c2n1Cc1ccc(-c2ccccc2-c2nn[nH]n2)cc1 | – |
| 100 | 100 | 81 | – | – | CCNc1nc2cccc(C(=O)O)c2n1Cc1ccc(-c2ccccc2-c2nn[nH]n2)cc1 | Inhibition (Rattus norvegicus [11]): 85% |
| 100 | 100 | 100 | 92 | 110 | CCOc1nc2cccc(C(=O)O)c2n1Cc1ccc(-c2ccccc2-c2nnn[nH]2)cc1 | Inhibition (Rattus norvegicus [12]): 100%; Inhibition (Rattus norvegicus [5]): 100%; IC50 (Oryctolagus cuniculus): 0.2 nM |
| – | – | 28 | 7 | 580 | O=C(O)c1cccc2nc(OCC(F)(F)F)n(Cc3ccc(-c4ccccc4-c4nn[nH]n4)cc3)c12 | – |
| 50 | – | – | – | – | Cc1nc2cccc(C(=O)O)c2n1Cc1ccc(-c2ccccc2-c2nn[nH]n2)cc1 | Inhibition (Rattus norvegicus [13]): 51% |
| 15 | 18 | 6 | 0 | – | CCC(C)c1nc2cccc(C(=O)O)c2n1Cc1ccc(-c2ccccc2-c2nn[nH]n2)cc1 (centres undefined) | – |
| 90 | 91 | 83 | 69 | 170 | CCCc1nc2cccc(C(=O)O)c2n1Cc1ccc(-c2ccccc2-c2nn[nH]n2)cc1 | – |
| 80 | – | 49 | 53 | – | CCCCc1nc2cccc(C(=O)O)c2n1Cc1ccc(-c2ccccc2-c2nn[nH]n2)cc1 | Inhibition (Rattus norvegicus [13]): 76% |
| 99 | 97 | 87 | 90 | – | CCSc1nc2cccc(C(=O)O)c2n1Cc1ccc(-c2ccccc2-c2nn[nH]n2)cc1 | – |
| – | – | – | – | 930 | CCOc1nc2ccc(C(=O)O)cc2n1Cc1ccc(-c2ccccc2-c2nn[nH]n2)cc1 | Inhibition (Rattus norvegicus [5]): 34%; Inhibition (Rattus norvegicus [6]): 50%; IC50 (Oryctolagus cuniculus): 1.9 nM |
| – | – | 42 | – | 800 | CNCc1nc2cccc(C(=O)O)c2n1Cc1ccc(-c2ccccc2-c2nn[nH]n2)cc1 | Inhibition (Rattus norvegicus [14]): 50% |
| – | – | 13 | 3 | 580 | COCCc1nc2cccc(C(=O)O)c2n1Cc1ccc(-c2ccccc2-c2nn[nH]n2)cc1 | – |
| – | – | 68 | 57 | – | CCSCc1nc2cccc(C(=O)O)c2n1Cc1ccc(-c2ccccc2-c2nn[nH]n2)cc1 | – |
| 52 | 61 | 38 | – | – | CCCCNc1nc2cccc(C(=O)O)c2n1Cc1ccc(-c2ccccc2-c2nn[nH]n2)cc1 | Inhibition (Rattus norvegicus [15]): 19% |
| 100 | 95 | 100 | 81 | – | CSc1nc2cccc(C(=O)O)c2n1Cc1ccc(-c2ccccc2-c2nn[nH]n2)cc1 | – |
